pIC50: −log10 of the molar value. Active and inactive are the calls of the source. The calls are words filed in the database; no cut-off is given here.
Assays:
Staphylococcus aureus [1] = assay: Sensitization of methicillin-resistant Staphylococcus aureus Mu50 to immune clearance in human whole blood assessed as bacterial survival at 1 uM measured after 24 hrs (reference value: 16.1%); format: functional
Staphylococcus aureus [2] = assay: Sensitization of methicillin-resistant Staphylococcus aureus USA400 MW2 to immune clearance in human whole blood assessed as bacterial survival at 1 uM measured after 24 hrs (reference value: 10.2%); format: functional
Staphylococcus aureus [3] = assay: Sensitization of Staphylococcus aureus Newman to immune clearance in human whole blood assessed as reduction in bacterial survival at 1 uM […] relative to control; format: functional
Staphylococcus aureus [4] = assay: Antibacterial activity against Staphylococcus aureus USA400 MW2 infected Balb/c mouse assessed as reduction of bacterial survival in kidney at 1.3 mg, ip bid administered for 4.5 days followed by bacterial infection measured after 5 days; format: functional, organism-based
Method in brief: (§1)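 Female BALB/c mice, 6–8 weeks. Compound in sterile water ip once and every 12 h for 108 h, total 50 or 200 mg/kg; water controls. Infected 12 h after first dose with 4 × 10^7 CFU USA400 MW2 (100 µL). Killed 5 days post infection; liver or kidney CFU counted on TSA after homogenising in PBS/0.1% Triton X-100. n = 13; two-tailed Mann-Whitney.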

Staphylococcus aureus [5] = assay: Sensitization of methicillin-resistant Staphylococcus aureus USA400 MW2 to H2O2 assessed as reduction in bacterial survival at 1 uM measured after 24 hrs relative to control; format: functional
Method in brief: (§2)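 Strains grown 24 h in TSB with or without inhibitor, washed twice in PBS, then diluted to 4 × 10^6 CFU per 250 µL reaction. H2O2 added to a final 1.5%. Tubes sealed and held 30 min at 37 °C. Reaction stopped with 1000 U/mL catalase. Survivors counted as CFU by serial dilution on TSA plates and compared with untreated (mock) bacteria.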

Staphylococcus aureus [6] = assay: Sensitization of Staphylococcus aureus Newman to immune clearance in human whole blood assessed as bacterial survival at 1 uM measured after 24 hrs (reference value: 26.7%); format: functional
[7] = Volume of distribution at steady state in Sprague-Dawley rat at 5 mg/kg, iv administered as single dose; format: ADME, organism-based; settings: in vivo, read-out: Vdss
Method in brief: (§3)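 Male SD rats, 3 per group, single iv 5 mg/kg or oral 10 mg/kg. Blood sampled 0.083 (iv only), 0.25, 0.5, 1, 2, 4, 6, 8, 24 h postdose; plasma separated at 4 °C, stored −80 °C, analysed within 1 week. Parameters from plasma concentration-time data; F from dose-normalized AUC, oral vs iv.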

[8] = Cytotoxicity against HMEC1 measure after 72 hrs by SRB assay; settings: Homo sapiens, HMEC-1, 72 h
Staphylococcus aureus [9] = assay: Sensitization of methicillin-resistant Staphylococcus aureus Mu50 to H2O2 assessed as reduction in bacterial survival at 1 uM measured after 24 hrs relative to control; format: functional; method in brief: as §2
[10] = biological target: Voltage-gated inwardly rectifying potassium channel KCNH2 (Homo sapiens, UniProt Q12809); assay: Inhibition of human ERG expressed in CHO cells by Qpatch-clamp method; format: cell-based
Staphylococcus aureus [11] = assay: Suppression in survival of methicillin-resistant Staphylococcus aureus USA400 MW2 at 0.05 mM measured after overnight incubation by spectrophotometric method; format: ADME, organism-based; settings: 50 µM
Method in brief: (§4)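 Compound from 20 mM DMSO stock diluted in TSB to final 0.2 or 0.05 mM; DMSO growth controls; paraffin overlay. Overnight cultures inoculated to final OD600 ≈ 0.05; incubated at 37 °C overnight with OD600 read every 30 min.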

Nannizzia gypsea = assay: Antifungal activity against Microsporum gypseum measured after 7 days by serial dilution method; format: functional
Method in brief: (§5)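 Broth serial dilution MIC per NCCLS in RPMI 1640 buffered with 0.165 M MOPS; compounds in DMSO diluted in medium. Dermatophytes incubated at 28 °C, read at 7 days. MIC taken as lowest concentration giving ≥80% growth inhibition versus control (turbidity).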

[12] = Terminal half life in Sprague-Dawley rat at 5 mg/kg, iv administered as single dose; format: ADME, organism-based; settings: in vivo, read-out: beta t1/2 (converted); method in brief: as §3
Staphylococcus aureus [13] = assay: Inhibition of staphyloxanthin pigment formation in methicillin-resistant Staphylococcus aureus USA300 LAC after 48 hrs by spectrophotometric method; format: functional, organism-based
Method in brief: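 MRSA grown in 4 mL TSB with 40 µL compound (2-fold serial dilutions from 20 mM DMSO stock) at 37 °C for 48 h, triplicate. Cells washed twice in PBS, pigment extracted with methanol, OD450 measured; IC50 from dose-response fit.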

Staphylococcus aureus [14] = assay: Suppression in growth of methicillin-resistant Staphylococcus aureus USA400 MW2 at 0.05 mM measured after overnight incubation by spectrophotometric method; format: organism-based; settings: 50 µM; method in brief: as §4
Rattus norvegicus = assay: Dose normalized AUC (0 to infinity) in Sprague-Dawley rat at 5 mg/kg, iv administered as single dose; format: ADME, organism-based; settings: in vivo; method in brief: as §3
Staphylococcus aureus [15] = assay: Suppression in growth of Staphylococcus aureus Newman at 0.2 mM measured after overnight incubation by spectrophotometric method; format: organism-based; settings: in vitro, 200 µM; method in brief: as §4
Staphylococcus aureus [16] = assay: Antibacterial activity against Staphylococcus aureus USA400 MW2 infected Balb/c mouse assessed as reduction of bacterial survival in liver at 1.3 mg, ip bid administered for 4.5 days followed by bacterial infection measured after 5 days; format: functional; method in brief: as §1
Staphylococcus aureus [17] = assay: Antibacterial activity against Staphylococcus aureus Mu50 infected Balb/c mouse assessed as reduction of bacterial survival in kidney at 1.3 mg, ip bid administered for 4.5 days followed by bacterial infection measured after 5 days; format: functional
Staphylococcus aureus [18] = assay: Sensitization of Staphylococcus aureus Newman to H2O2 assessed as bacterial survival at 1 uM measured after 24 hrs (reference value: 36.2%); format: functional
Staphylococcus aureus [19] = assay: Sensitization of Staphylococcus aureus USA300 LAC to immune clearance in human whole blood assessed as bacterial survival at 1 uM measured after 24 hrs (reference value: 12.2%); format: functional
[20] = Total plasma clearance in Sprague-Dawley rat at 5 mg/kg, iv administered as single dose; format: ADME, organism-based; method in brief: as §3
Staphylococcus aureus [21] = assay: Sensitization of methicillin-resistant Staphylococcus aureus USA300 LAC to H2O2 assessed as reduction in bacterial survival at 1 uM measured after 24 hrs relative to control; format: functional; method in brief: as §2
Staphylococcus aureus [22] = assay: Inhibition of staphyloxanthin pigment formation in Staphylococcus aureus Newman after 48 hrs by spectrophotometric method; format: functional, organism-based
Method in brief: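 Compounds as 20 mM DMSO stocks, serial 2-fold dilutions in DMSO; 40 µL added to 4 mL TSB culture, 37 °C for 48 h, in triplicate. Cells washed twice with PBS, pigment extracted with methanol, OD450 measured; IC50 from dose-response curve fit of OD data.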

Staphylococcus aureus [23] = assay: Sensitization of methicillin-resistant Staphylococcus aureus Mu50 to H2O2 assessed as bacterial survival at 1 uM measured after 24 hrs (reference value: 25.3%); format: functional; settings: Mu50, 24 h
Staphylococcus aureus [24] = assay: Suppression in growth of methicillin-resistant Staphylococcus aureus USA300 LAC at 0.2 mM measured after overnight incubation by spectrophotometric method; format: organism-based; settings: 200 µM; method in brief: as §4
[25] = system: Trichophyton mentagrophytes; assay: Antifungal activity against Trichophyton mentagrophytes measured after 7 days by serial dilution method; format: functional; method in brief: as §5
Staphylococcus aureus [26] = assay: Sensitization of methicillin-resistant Staphylococcus aureus USA300 LAC to H2O2 assessed as bacterial survival at 1 uM measured after 24 hrs (reference value: 14.2%); format: functional

Sequence of Voltage-gated inwardly rectifying potassium channel KCNH2 (Q12809 whole entry): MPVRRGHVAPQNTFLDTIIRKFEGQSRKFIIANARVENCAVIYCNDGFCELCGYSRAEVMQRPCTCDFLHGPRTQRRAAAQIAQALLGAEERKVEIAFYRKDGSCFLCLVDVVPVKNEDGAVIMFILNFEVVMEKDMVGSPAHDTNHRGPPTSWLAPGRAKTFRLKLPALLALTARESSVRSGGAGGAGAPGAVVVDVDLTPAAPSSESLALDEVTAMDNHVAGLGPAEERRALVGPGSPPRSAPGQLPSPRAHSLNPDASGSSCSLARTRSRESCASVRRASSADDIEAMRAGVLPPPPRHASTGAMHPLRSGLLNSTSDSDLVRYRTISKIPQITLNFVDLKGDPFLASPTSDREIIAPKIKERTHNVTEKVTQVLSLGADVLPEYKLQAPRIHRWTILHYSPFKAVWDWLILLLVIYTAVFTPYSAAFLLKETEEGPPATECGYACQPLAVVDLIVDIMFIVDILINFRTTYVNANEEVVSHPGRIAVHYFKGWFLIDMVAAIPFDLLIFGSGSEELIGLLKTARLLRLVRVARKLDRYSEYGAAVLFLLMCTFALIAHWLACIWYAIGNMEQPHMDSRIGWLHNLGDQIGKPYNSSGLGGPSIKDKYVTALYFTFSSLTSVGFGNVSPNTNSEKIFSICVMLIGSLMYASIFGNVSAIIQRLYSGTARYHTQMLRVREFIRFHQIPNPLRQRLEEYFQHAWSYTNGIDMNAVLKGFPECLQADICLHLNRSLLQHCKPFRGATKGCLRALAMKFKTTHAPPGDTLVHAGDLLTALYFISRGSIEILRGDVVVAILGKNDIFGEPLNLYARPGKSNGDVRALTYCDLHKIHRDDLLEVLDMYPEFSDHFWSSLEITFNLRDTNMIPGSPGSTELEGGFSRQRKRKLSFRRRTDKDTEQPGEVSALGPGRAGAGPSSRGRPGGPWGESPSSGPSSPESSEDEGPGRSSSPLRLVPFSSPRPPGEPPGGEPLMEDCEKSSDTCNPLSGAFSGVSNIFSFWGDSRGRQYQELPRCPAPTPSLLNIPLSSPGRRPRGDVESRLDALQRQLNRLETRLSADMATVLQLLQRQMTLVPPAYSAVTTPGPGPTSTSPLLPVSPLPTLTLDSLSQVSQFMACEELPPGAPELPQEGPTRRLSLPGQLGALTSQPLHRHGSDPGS

CN(C/C=C/c1ccc(C(F)(F)F)cc1)Cc1cccc2ccoc12.Cl
survival at 1 µM (Staphylococcus aureus [1]): 3% | survival at 1 µM (Staphylococcus aureus [2]): 1.3% | fold change (FC) (Staphylococcus aureus [3]): 33 | Activity (Staphylococcus aureus [4]): Active | fold change (FC) (Staphylococcus aureus [5]): 20 | survival at 1 µM (Staphylococcus aureus [6]): 0.8% | Vd [7]: 10.7 L/kg | pIC50 [8]: 4.17 | fold change (FC) (Staphylococcus aureus [9]): 6 | pIC50 [10]: 5.43 | Activity (Staphylococcus aureus [11]): Non-toxic | MIC80 (lowest concentration giving ≥80% growth inhibition) (Nannizzia gypsea): 32 µg/mL | half-life [12]: 8.23 h | pIC50 (Staphylococcus aureus [13]): 8.47 | Activity (Staphylococcus aureus [14]): Non-toxic | AUC/dose (Rattus norvegicus): 1299.47 ng/mL.hr/(mg/kg) | Activity (Staphylococcus aureus [15]): Non-toxic | Activity (Staphylococcus aureus [16]): 0.71 deltalog10CFU | Activity (Staphylococcus aureus [17]): 0.68 deltalog10CFU | survival at 1 µM (Staphylococcus aureus [18]): 1.2% | survival at 1 µM (Staphylococcus aureus [19]): 1.2% | clearance [20]: 54.3 mL/min/kg | fold change (FC) (Staphylococcus aureus [21]): 20 | pIC50 (Staphylococcus aureus [22]): 8.41 | survival at 1 µM (Staphylococcus aureus [23]): 4.3% | Activity (Staphylococcus aureus [24]): Non-toxic | MIC=<80 [25]: >64 µg/mL | survival at 1 µM (Staphylococcus aureus [26]): 0.7%

— ChEMBL document CHEMBL3813689, “Discovery of Potent Benzofuran-Derived Diapophytoene Desaturase (CrtN) Inhibitors with Enhanced Oral Bioavailability for the Treatment of Methicillin-Resistant Staphylococcus aureus (MRSA) Infections” (J Med Chem, 2016)
